Data: PubChem BioAssay
Calls of active or inactive are those of the source. Cut-off read from the data, not from the text of the source, unless noted: active = inhibition above about 30%; inactive = the rest.

Columns and labels:
[1] = Her2 expression decrease, cell viability multiplex – SKBR3 breast tumor cells, AlphaScreen, ATP viability, primary screen (AID 461;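 active = Her2 level under about 52% in both replicate screens, with viability over 70% of control, limit read from the data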;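 for Her2 level: lower value means less Her2 protein in the cells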;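 for viability: percent of carrier control wells set as 100% viability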); conditions: SKBR3 Her2 protein level, 18-24 h, measured here: SKBR3 viability, ATP luminescence, at 10 µM
[2] = target: Receptor tyrosine-protein kinase erbB-2 (Homo sapiens) (UniProt P04626); test: as above; conditions: 18-24 h, at 10 µM, stronger effect = lower value
Receptor tyrosine-protein kinase erbB-2 (Homo sapiens), sequence (P04626 whole entry, looked up): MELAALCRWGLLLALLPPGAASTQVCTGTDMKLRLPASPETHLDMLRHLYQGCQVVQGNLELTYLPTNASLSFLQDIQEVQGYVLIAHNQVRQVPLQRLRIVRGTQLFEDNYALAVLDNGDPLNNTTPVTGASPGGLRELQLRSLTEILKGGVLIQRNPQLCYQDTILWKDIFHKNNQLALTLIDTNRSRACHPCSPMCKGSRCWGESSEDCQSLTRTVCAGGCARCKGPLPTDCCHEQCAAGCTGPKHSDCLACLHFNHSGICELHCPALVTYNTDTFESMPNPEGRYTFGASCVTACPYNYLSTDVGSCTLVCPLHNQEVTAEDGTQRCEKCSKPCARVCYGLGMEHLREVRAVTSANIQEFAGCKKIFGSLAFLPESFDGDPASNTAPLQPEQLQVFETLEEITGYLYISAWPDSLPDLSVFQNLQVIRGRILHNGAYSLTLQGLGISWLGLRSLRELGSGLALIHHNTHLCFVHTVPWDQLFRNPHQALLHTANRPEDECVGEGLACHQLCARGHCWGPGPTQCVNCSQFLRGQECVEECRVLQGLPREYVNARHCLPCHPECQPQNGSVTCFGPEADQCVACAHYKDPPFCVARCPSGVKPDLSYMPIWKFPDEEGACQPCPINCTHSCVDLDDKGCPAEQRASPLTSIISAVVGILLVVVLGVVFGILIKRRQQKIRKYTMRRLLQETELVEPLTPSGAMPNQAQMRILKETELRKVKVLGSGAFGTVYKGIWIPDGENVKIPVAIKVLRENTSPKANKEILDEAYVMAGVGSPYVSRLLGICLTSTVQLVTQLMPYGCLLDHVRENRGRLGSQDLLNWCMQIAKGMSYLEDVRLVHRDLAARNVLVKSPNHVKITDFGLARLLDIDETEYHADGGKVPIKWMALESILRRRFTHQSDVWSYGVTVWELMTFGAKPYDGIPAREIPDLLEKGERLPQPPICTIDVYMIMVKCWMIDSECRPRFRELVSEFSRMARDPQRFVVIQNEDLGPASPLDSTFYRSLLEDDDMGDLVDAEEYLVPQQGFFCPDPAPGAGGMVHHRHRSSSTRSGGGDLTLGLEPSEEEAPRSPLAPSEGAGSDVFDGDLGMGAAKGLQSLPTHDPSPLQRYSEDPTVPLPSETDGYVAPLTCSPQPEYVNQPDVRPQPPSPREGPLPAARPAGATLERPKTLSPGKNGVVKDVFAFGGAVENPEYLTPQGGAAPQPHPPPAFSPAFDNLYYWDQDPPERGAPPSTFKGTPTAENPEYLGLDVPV

[3] = reduced viability of SK-BR-3 breast cancer cells – cell-based, 24 h, human, pilot screen (AID 572;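 active = viability at or below 10% of carrier control in both of two separate runs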;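 note: compound exposure lasted between 18 and 24 h rather than exactly 24 h; 100% = carrier-treated control wells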); conditions: SK-BR-3 viability, CellTiter-Glo luminescence, at 10 µM, stronger effect = lower value
[4] = HUVEC growth inhibition – cell-based, human, primary screen (AID 575;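 active = viability at or below 30% in both replicate assays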;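 note: 100% = median of untreated cell wells with 0.1% DMSO on each plate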); conditions: HUVEC proliferation, CellTiter-Glo luminescence, 72 h; at 10 µM; stronger effect = lower value
Procedure, shortened: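 Test system – primary HUVEC, no more than 12 passages · Dosing – one dose, 10 µM final, 0.1% DMSO · Times – 72 h treatment at 37 °C · Measured by – ATP-based CellTiter-Glo luminescent read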

[5] = H69AR cell proliferation blockers – human, duplicate replicates, primary screen (AID 580;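 active = viability at or under a set limit in both replicates, limit being median viability minus 3 SD, cut at about 48% in these data, passing the limit was not always enough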;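 note: 100% = mean luminescence of untreated wells and 0% = no signal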); conditions: H69AR lung tumor cells viability, ATP luminescence, 72 h; at 10 µM; stronger effect = lower value
[6] = MRP1 drug-resistance reversers in H69AR cells – cell-based, doxorubicin co-treatment, pilot screen (AID 601;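 active = viability loss from added drug above about 55%, and viability with drug at most 40%, in both replicates, limit read from the data, passing the limit was not always enough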); conditions: CellTiter-Glo, 72 h, at 10 µM; for differential viability (reversal): stronger effect = higher value
[7] = yeast transport mutant growth inhibition pilot in 384-well plates, post-Golgi transport modulator project (AID 636; in the data active = inhibition above about 31%); conditions: absorbance 615 nm, about 18 h, stronger effect = higher value
[8] = growth suppression of yeast trafficking mutant, preliminary HTS, modulators of trafficking downstream of Golgi apparatus project, 1536-format plate, OD 615 nm (AID 637); conditions: yeast transport mutant growth, absorbance 615 nm, 18 h; stronger effect = higher value
[9] = H69AR cells + 2 uM doxorubicin, measured here: viability with 2 uM doxorubicin, stronger effect = lower value
[10] = H69AR cells, compound alone cytotoxicity

Row | Compound | viability [1] [%] | Her2 level [2] | viability [3] | viability [4] | viability [5] | differential viability (reversal) ([6]; H69AR cells + 2 uM doxorubicin) | viability [6, 9] [%] | viability [6, 10] [%] | inhibition [7] | inhibition [8]
1 | O=C(NCc1cccnc1)C1CCCN(S(=O)(=O)c2ccc(Cl)cc2)C1 (stereo not given) | 102 | 96% (inactive) | 102% (inactive) | 77.1% (inactive) | 86.9% (inactive) | 1.95% (inactive) | 84.9 | 86.9 | -2.57% (inactive) | -1.75% (inactive)
2 | Cc1c(NC(=O)C(C)OC(=O)COc2cccc3c2OC(C)(C)C3)c(=O)n(-c2ccccc2)n1C (stereo not given) | 112 | 106% (inactive) | 112% (inactive) | 124% (inactive) | 92% (inactive) | -1.3% (inactive) | 93.3 | 92 | -4.47% (inactive) | 17.2% (inactive)
3 | CCCNS(=O)(=O)c1ccc(OCC(=O)NCc2ccc3c(c2)OCO3)cc1 | 105 | 89.5% (inactive) | 105% (inactive) | 88.2% (inactive) | 94.1% (inactive) | 4.96% (inactive) | 89.1 | 94.1 | -6.05% (inactive) | 11% (inactive)
4 | Cn1nc(C(=O)Nc2cccc(C(F)(F)F)c2)ccc1=O | 95.5 | 92% (inactive) | 95.5% (inactive) | 107% (inactive) | 91.5% (inactive) | 6.87% (inactive) | 84.7 | 91.5 | -3.29% (inactive) | 1.45% (inactive)
5 | Cn1cccc1Cc1nnc(SCC(=O)Nc2ccc(F)cc2)n1-c1ccc(F)cc1 | 86 | 93% (inactive) | 86% (inactive) | 71.9% (inactive) | 80.2% (inactive) | -9.93% (inactive) | 90.1 | 80.2 | 0% (inactive) | -1% (inactive)
6 | CCOC(=O)/N=C(/NC(=O)Nc1ccc(C(=O)OCC)cc1)OC | 99.5 | 75.5% (inactive) | 99.5% (inactive) | 83.7% (inactive) | 96.5% (inactive) | 14.8% (inactive) | 81.8 | 96.5 | -5.54% (inactive) | 5.4% (inactive)
7 | COc1cc(C2c3c(oc4c(C)cc(C)cc4c3=O)C(=O)N2Cc2cccnc2)cc(OC)c1OC (stereo not given) | 110 | 114% (inactive) | 110% (inactive) | 97.6% (inactive) | 110% (inactive) | 6.48% (inactive) | 104 | 110 | 1.33% (inactive) | -3.06% (inactive)
8 | c1ccc(CNc2ncnc3ccccc23)cc1 | 86 | 87% (inactive) | 86% (inactive) | 58.2% (inactive) | 83.8% (inactive) | -13.6% (inactive) | 97.3 | 83.8 | -5% (inactive) | 3.93% (inactive)
9 | COc1ccc(N2CCC(CNS(=O)(=O)c3cccc(C(F)(F)F)c3)C2)cc1 (stereo not given) | 98 | 95% (inactive) | 98% (inactive) | 84.5% (inactive) | 86.7% (inactive) | -2.23% (inactive) | 88.9 | 86.7 | -2.63% (inactive) | 16.6% (inactive)
10 | COCCNC(=O)C1CCCN(c2ncccn2)C1 (stereo not given) | 93 | 79% (inactive) | 93% (inactive) | 98.8% (inactive) | 89.8% (inactive) | -8.68% (inactive) | 98.5 | 89.8 | -7.81% (inactive) | 1.27% (inactive)
11 | O=S(=O)(NCCCCCNS(=O)(=O)c1ccccc1)c1ccccc1 | 92.5 | 90.5% (inactive) | 92.5% (inactive) | 112% (inactive) | 93.2% (inactive) | -13.4% (inactive) | 107 | 93.2 | -4% (inactive) | -3.39% (inactive)
12 | CCC1CCCN1Cn1cnc2c([nH]c3ccc(OC)cc32)c1=O (stereo not given) | 104 | 90% (inactive) | 104% (inactive) | 111% (inactive) | 91.3% (inactive) | 1.38% (inactive) | 89.9 | 91.3 | -5.6% (inactive) | 2.42% (inactive)
13 | CCOCCCNC(=O)CC1Oc2ccc(C)cc2NC1=O (stereo not given) | 109 | 100% (inactive) | 109% (inactive) | 86.8% (inactive) | 94.7% (inactive) | -3.06% (inactive) | 97.7 | 94.7 | -1.6% (inactive) | 5.08% (inactive)
14 | Cc1cc(NC(=O)COc2cccc3cccnc23)no1 | 93 | 75% (inactive) | 93% (inactive) | 102% (inactive) | 81% (inactive) | 1.54% (inactive) | 79.5 | 81 | -5.47% (inactive) | -2.79% (inactive)
15 | Nc1sccc1C(=O)c1ccccc1 | 85.5 | 118% (inactive) | 85.5% (inactive) | 82.6% (inactive) | 88.5% (inactive) | -2.76% (inactive) | 91.2 | 88.5 | -1.87% (inactive) | -0.16% (inactive)
16 | Cc1sc2c(c1C)CN(C1CC(C)(C)NC(C)(C)C1)CN2C(=O)c1ccco1 | 86.5 | 80.5% (inactive) | 86.5% (inactive) | 75.7% (inactive) | 83.7% (inactive) | 0.235% (inactive) | 83.4 | 83.7 | -7.33% (inactive) | 1.8% (inactive)
17 | COc1cc(NC(=O)c2cc(CC(C)C)on2)c(OC)cc1Cl | 92 | 102% (inactive) | 92% (inactive) | 105% (inactive) | 88.9% (inactive) | -3.37% (inactive) | 92.2 | 88.9 | 1.15% (inactive) | -5.33% (inactive)
18 | O=C(C1CCN(c2nnnn2-c2ccccc2)CC1)N1CCN(c2ccccc2)CC1 | 106 | 87.5% (inactive) | 106% (inactive) | 85.6% (inactive) | 79% (inactive) | 1.51% (inactive) | 77.5 | 79 | -5.27% (inactive) | 5.08% (inactive)
19 | CCOC(=O)C1CCN(S(=O)(=O)c2cc(Cl)c(C)cc2OC)CC1 | 90 | 92.5% (inactive) | 90% (inactive) | 105% (inactive) | 85.2% (inactive) | -9.44% (inactive) | 94.6 | 85.2 | -2.5% (inactive) | -3.39% (inactive)
20 | O=C(COC(=O)C1=COCCO1)Nc1ccccc1Oc1ccccc1 | 113 | 95% (inactive) | 113% (inactive) | 97.8% (inactive) | 93.8% (inactive) | 5.48% (inactive) | 88.3 | 93.8 | -7.37% (inactive) | -1.64% (inactive)
21 | O=C1CN(C(=O)COC(=O)c2ccccc2NC(=O)c2ccco2)c2ccccc2N1 | 94 | 106% (inactive) | 94% (inactive) | 97.3% (inactive) | 83.6% (inactive) | -14.1% (inactive) | 97.6 | 83.6 | -5.95% (inactive) | -0.49% (inactive)
22 | CCOC(=O)N1CCC(NC(=O)CS(=O)(=O)Cc2nc(-c3ccccc3C)oc2C)CC1 | 105 | 95% (inactive) | 105% (inactive) | 114% (inactive) | 95.7% (inactive) | -4.35% (inactive) | 100 | 95.7 | -3.73% (inactive) | 0.66% (inactive)
23 | COc1ccc(CCNC(=O)COc2ccc(S(=O)(=O)N3CCOCC3)cc2)cc1 | 98 | 87% (inactive) | 98% (inactive) | 102% (inactive) | 95.1% (inactive) | 6.25% (inactive) | 88.9 | 95.1 | -6.76% (inactive) | 0% (inactive)
24 | CC(C)(C)C(=O)Cn1c(=N)n(Cc2ccccc2)c2ccccc21 | 84.5 | 81.5% (inactive) | 84.5% (inactive) | 53.3% (inactive) | 76.2% (inactive) | -0.985% (inactive) | 77.1 | 76.2 | -3.2% (inactive) | -2.3% (inactive)
25 | COc1ccc(C(CNC(=O)c2ccc(OCC3CCCO3)cc2)N2CCOCC2)cc1 (stereo not given) | 90 | 93.5% (inactive) | 90% (inactive) | 82.9% (inactive) | 105% (inactive) | 13.8% (inactive) | 90.7 | 105 | -1.33% (inactive) | -2.42% (inactive)
26 | Cc1ccc2nsnc2c1S(=O)(=O)N(Cc1cc2cccc(C)c2[nH]c1=O)CC1CCCO1 (stereo not given) | 81.5 | 89% (inactive) | 81.5% (inactive) | 82.3% (inactive) | 21.4% (active) | 0% (inactive) | 21.4 | 21.4 | -5.6% (inactive) | -0.66% (inactive)
27 | COC(=O)c1cnn2c(C(F)(F)F)cc(-c3ccco3)nc12 | 99 | 80% (inactive) | 99% (inactive) | 79.9% (inactive) | 64.8% (inactive) | -11.7% (inactive) | 76.5 | 64.8 | -4.61% (inactive) | 0.82% (inactive)
28 | c1ccc(CCn2nnnc2C(c2cccs2)N2CCOCC2)cc1 (stereo not given) | 102 | 77.5% (inactive) | 102% (inactive) | 99.2% (inactive) | 107% (inactive) | 12.8% (inactive) | 94 | 107 | -5.62% (inactive) | -1.59% (inactive)
29 | COc1ccc(OC)c(C(=O)CSc2nnc(-c3ccc(OC)c(OC)c3)o2)c1 | 104 | 104% (inactive) | 104% (inactive) | 75.9% (inactive) | 74.5% (inactive) | 0.865% (inactive) | 73.7 | 74.5 | -5.32% (inactive) | -8.85% (inactive)
